Results reported in ChEMBL document CHEMBL1149125, “Synthesis and biological evaluation in human monocyte-derived macrophages of N-(N-acetyl-L-cysteinyl)-S-acetylcysteamine analogues with potent antioxidant and anti-HIV activities” (2004).

Assay: Effective dose against human immuno deficiency virus-1/Ba-L in vitro in human monocyte-derived macrophages (MDM) cells
Type: functional
Settings: for EC50: read-out: ED50 (the source's name)
In short: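 Primary human monocytes (elutriated, ≥95% pure) differentiated 7 days into MDM in DMEM/10% heat-inactivated FCS; 1 million cells pretreated 1 h with a range of concentrations, then infected with HIV-1/BaL (10 000 TCID50, moi 0.01) for 24 h at 37 °C, washed, refed; medium and drug renewed twice weekly. Supernatant RT activity summed as cumulative RT; ED50/70/90 by Chou software; triplicate, two donors.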

EC50 [µM]	SMILES	ED70 [µM]	ED90 [µM]
45	CC(=O)N[C@@H](CS)C(=O)NCCSC(C)=O	80	195
145	CC(=O)N[C@@H](CS)C(=O)NCCSC(=O)C(C)(C)C	185	270
165	CC(=O)N[C@@H](CSC(=O)c1ccccc1)C(=O)NCCSC(=O)C(C)C	205	285
45	CC(=O)N[C@@H](CSC(C)=O)C(=O)NCCSC(=O)C(C)C	55	80
110	CC(=O)N[C@@H](CS)C(=O)NCCSC(=O)C(C)C	175	380
40	CC(=O)N[C@@H](CS)C(=O)NCCS	75	200
